Consider eleven compounds from ChEMBL document CHEMBL1152551, “Synthesis and pharmacological evaluation of novel 1- and 8-substituted-3-furfuryl xanthines as adenosine receptor antagonists” (Bioorg Med Chem, 2009).

One may read the Ki as the equilibrium dissociation constant of an inhibitor or competing ligand from its target. Low values mean a stronger hold on the target, high ones a looser hold on the target.

Test [1] deals with T1, Adenosine receptor A2b (Homo sapiens) (UniProt P29275).
T1 sequence (whole entry): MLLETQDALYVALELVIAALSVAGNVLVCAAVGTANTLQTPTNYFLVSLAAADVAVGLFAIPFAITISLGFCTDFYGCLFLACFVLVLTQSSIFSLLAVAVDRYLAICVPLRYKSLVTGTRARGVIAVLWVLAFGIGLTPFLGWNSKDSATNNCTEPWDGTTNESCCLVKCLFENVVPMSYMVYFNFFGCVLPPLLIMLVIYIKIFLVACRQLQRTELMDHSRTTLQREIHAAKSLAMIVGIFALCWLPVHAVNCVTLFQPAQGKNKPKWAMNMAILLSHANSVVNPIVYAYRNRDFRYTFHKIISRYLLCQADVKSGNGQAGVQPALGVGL
The experiment in a line: Displacement of [3H]DPCPX from human adenosine A2B receptor expressed in HEK293 cells at 1 uM. Type of test: cell-based. The method, boiled down: (§1)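 Single concentration of 1 µM tested for displacement of specific radioligand binding, given as percentage displacement. Rat A1 in rat cortex membranes with [3H]DPCPX; human A2B in HEK-293 cells with [3H]DPCPX; human A2A in HeLa cells with [3H]ZM241385; human A3 in HeLa cells with [3H]NECA.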

A further test addresses Adenosine receptor A2a (Homo sapiens, UniProt P29274). The experiment in a line: Displacement of [3H]ZM241385 from human adenosine A2A receptor expressed in HeLa cells at 1 uM by microplate beta scintillation counting. It is filed as cell-based. In short, it runs like this:
as §1
On the technique in general: Loss of bound radioactivity is the signal in a displacement assay; it reports binding, not function.

The target of test [2] is T2, Adenosine receptor A1 (Rattus norvegicus) (UniProt P25099).
T2 sequence (whole entry): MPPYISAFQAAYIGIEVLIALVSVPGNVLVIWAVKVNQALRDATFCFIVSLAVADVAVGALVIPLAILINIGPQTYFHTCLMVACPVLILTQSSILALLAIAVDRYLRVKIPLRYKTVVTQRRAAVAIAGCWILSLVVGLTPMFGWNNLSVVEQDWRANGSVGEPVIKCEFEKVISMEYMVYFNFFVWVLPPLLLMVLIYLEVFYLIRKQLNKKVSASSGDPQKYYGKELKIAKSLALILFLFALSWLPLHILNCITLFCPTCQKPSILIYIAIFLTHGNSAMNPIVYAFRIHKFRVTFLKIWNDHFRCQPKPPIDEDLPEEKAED
The experiment in a line: Displacement of [3H]DPCPX form adenosine A1 receptor in rat cortex membrane at 1 uM. Type of test: cell membranes. The method, boiled down: as §1

Test [3] deals with T3, Adenosine receptor A3 (Homo sapiens) (UniProt P0DMS8).
T3 sequence (whole entry): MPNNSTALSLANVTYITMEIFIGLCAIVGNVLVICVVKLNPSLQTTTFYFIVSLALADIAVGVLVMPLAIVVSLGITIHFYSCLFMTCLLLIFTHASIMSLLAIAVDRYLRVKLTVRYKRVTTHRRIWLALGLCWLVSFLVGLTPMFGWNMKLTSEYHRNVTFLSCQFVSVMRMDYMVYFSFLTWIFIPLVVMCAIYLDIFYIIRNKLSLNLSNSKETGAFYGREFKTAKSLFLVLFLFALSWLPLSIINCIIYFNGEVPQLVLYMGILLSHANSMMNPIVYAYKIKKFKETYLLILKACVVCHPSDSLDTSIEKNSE
The experiment in a line: Displacement of [3H]NECA from human recombinant adenosine A3 receptor expressed in HeLa cells at 1 uM. It is filed as cell-based. In short, it runs like this: as §1

For another test, the target named is T4, Adenosine receptor A2b (Homo sapiens, UniProt P29275).
T4 sequence (P29275 whole entry): T1 sequence (whole entry)
The experiment in a line: Displacement of [3H]DPCPX from human adenosine A2B receptor expressed in HEK293 cells. Type of test: cell-based. In short, it runs like this: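 Competition binding with radioligand: rat A1 in rat cortex membranes with [3H]DPCPX; human A2B expressed in HEK-293 cells with [3H]DPCPX; human A2A expressed in HeLa cells with [3H]ZM241385. Affinity reported as pKi; compounds not fully displacing specific binding at 1 µM were instead given as displacement percentage. SEM below 10%.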

Adenosine receptor A2a, sequence (P29274 whole entry): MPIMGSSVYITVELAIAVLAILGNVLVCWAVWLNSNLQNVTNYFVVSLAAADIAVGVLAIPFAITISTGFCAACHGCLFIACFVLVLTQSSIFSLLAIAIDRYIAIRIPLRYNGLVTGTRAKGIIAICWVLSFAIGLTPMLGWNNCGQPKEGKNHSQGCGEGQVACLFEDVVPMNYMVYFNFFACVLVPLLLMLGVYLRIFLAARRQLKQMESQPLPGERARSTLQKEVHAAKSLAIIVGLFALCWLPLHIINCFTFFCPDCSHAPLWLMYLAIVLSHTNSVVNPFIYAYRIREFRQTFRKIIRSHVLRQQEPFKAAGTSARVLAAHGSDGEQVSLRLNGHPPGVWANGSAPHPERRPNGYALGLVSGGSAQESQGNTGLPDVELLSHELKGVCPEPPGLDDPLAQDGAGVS

`CCCCCn1c(=O)c2[nH]c(Cc3cccs3)nc2n(Cc2ccco2)c1=O`: the Activity in test [1] is 17%; at Adenosine receptor A2a, 10%; in test [2] it was 21%; in test [3], 11%.
`COCCn1c(=O)c2[nH]c(Cc3cccs3)nc2n(Cc2ccco2)c1=O`: the Activity in test [1] is 70%; on Adenosine receptor A2a it was 34%; in test [2], 17%; in test [3], 2%.
For `CCSCCn1c(=O)c2[nH]c(Cc3ccco3)nc2n(Cc2ccco2)c1=O`, the results for the Activity (on Adenosine receptor A2a; in test [2]; in test [3]) were 17%, 42% and 4%, respectively. The compound also had a Ki at Adenosine receptor A2b of 646 nM.
For the compound `COCCn1c(=O)c2[nH]c(Cc3c(F)cccc3F)nc2n(Cc2ccco2)c1=O`, the Activity in test [1] came to 70%; at Adenosine receptor A2a, 23%; in test [2], 28%; in test [3], 4%.
In the case of `COCCn1c(=O)c2[nH]c(Cc3ccccc3)nc2n(Cc2ccco2)c1=O`, the Activity in test [1] stood at 65%; at Adenosine receptor A2a, 32%; in test [2] it was 27%; in test [3], 5%.
`CCSCCn1c(=O)c2[nH]c(Cc3cccs3)nc2n(Cc2ccco2)c1=O`: the Activity on Adenosine receptor A2a worked out at 4%; in test [2], 32%; in test [3], 13%. The Ki on Adenosine receptor A2b is 275 nM.
Take `O=c1c2[nH]c(Cc3c(F)cccc3F)nc2n(Cc2ccco2)c(=O)n1CC1CC1`: the Activity in test [1] amounted to 59%; on Adenosine receptor A2a, 6%; in test [2] it was 14%; in test [3] it was 7%.
As for `CC[S+]([O-])CCn1c(=O)c2[nH]c(Cc3ccccc3)nc2n(Cc2ccco2)c1=O` (centres undefined), the Activity in test [1] came to 9%; on Adenosine receptor A2a, 11%; in test [2] it was 1%; in test [3], 26%.
The matching figures for `C=CCn1c(=O)c2[nH]c(Cc3c(F)cccc3F)nc2n(Cc2ccco2)c1=O`: 24%, 11%, 3% and 1%.
Turning to `CCOCCn1c(=O)c2[nH]c(Cc3ccccc3)nc2n(Cc2ccco2)c1=O`, the Activity in test [1] was determined as 31%; on Adenosine receptor A2a, 2%; in test [2] it was 25%; in test [3], 6%.
The corresponding values for `CCS(=O)(=O)CCn1c(=O)c2[nH]c(Cc3ccccc3)nc2n(Cc2ccco2)c1=O` are 20%, 1%, 2% and 1%.
